From PubChem BioAssay
In the library only some 9.6% were active in any assay of this set; here they are far more common.
PMI act hi M6P: human PMI activators, high substrate, primary screen, biochemical, fluorescence intensity, near-saturating mannose 6-phosphate | Mannose-6-phosphate isomerase (Homo sapiens), P34949 | coupled PMI enzyme assay, resazurin fluorescence, 20 min; active compounds read high; 1 = untreated enzyme, 0 = substrate-free blank | activation factor at 20 µM | 190,000 compounds, 0.34% hits | AID 1216, 2008;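 active = activation factor of 2 or more at 20 µM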
Target sequence (P34949 whole entry, looked up): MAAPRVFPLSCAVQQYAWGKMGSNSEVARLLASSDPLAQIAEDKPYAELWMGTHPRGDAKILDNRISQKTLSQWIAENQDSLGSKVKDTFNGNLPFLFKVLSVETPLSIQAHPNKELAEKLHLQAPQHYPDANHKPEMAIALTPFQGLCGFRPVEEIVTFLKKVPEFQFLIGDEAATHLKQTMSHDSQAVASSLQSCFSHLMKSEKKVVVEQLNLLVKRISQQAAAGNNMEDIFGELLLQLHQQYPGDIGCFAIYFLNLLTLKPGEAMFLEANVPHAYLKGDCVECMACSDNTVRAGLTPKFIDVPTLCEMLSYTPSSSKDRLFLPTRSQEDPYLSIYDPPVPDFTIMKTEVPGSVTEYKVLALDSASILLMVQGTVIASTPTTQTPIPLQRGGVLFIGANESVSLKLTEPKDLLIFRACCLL
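Technique: Diaphorase-driven resazurin-to-resorufin fluorescence, excitation 544, emission 590 nm | Assay system: Human PMI in coupled enzyme assay | Times: Enzyme reaction with compound 20 min at room temperature | Medium: HEPES-buffered pH 7.4 with magnesium and detergent | Reagent: Mannose-6-phosphate 1.0 mM (near-saturating) plus 0.22 mM NADP+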
PTEN del growth: growth suppression of PTEN-null HCT116, primary screen, cell-based, CellTiter-Glo. HCT116 PTEN-null viability, 60 h; active compounds read low. viability, % at 10 µM. 140,000 compounds, 1.2% hits;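 active = viability at or below a set limit, 4 SD under the median of all tested compounds, cut at about 3.7% in these data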;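 note: PTEN knockout HCT116 line with beta catenin targeted HCT116 as companion control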
Lmaj promast: Leishmania major promastigote growth inhibition, primary screen; inhibition, % at 10 µM; 200,000 compounds, 9% hits; Leishmania major promastigotes, resazurin fluorescence viability; AID 1063, 2008; in the data active = inhibition above about 50%;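 note: promastigotes grown with compound for 44 hours at 28 °C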
HCT116 bCat-KO: primary screen for growth suppressors in beta-catenin knockout HCT116 cells (colon tumor, human); HCT116 beta-catenin knockout viability, CellTiter-Glo, 60 h; active compounds read low; viability, % at 10 µM; 140,000 compounds, 1.5% hits; AID 818, 2007;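 active = viability at or under a set limit, the compound median less 4 SD, cut at about 6% in these data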
PMI activator: activators of human PMI, primary screen, biochemical, fluorescence intensity, near-Km mannose 6-phosphate. purified human PMI, coupled resazurin fluorescence, 20 min; active compounds read high; 1 = vehicle control, 0 substrate-free wells. activation factor at 20 µM. 190,000 compounds, 0.005% hits. AID 1214, 2008;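 active = activation factor of 2 or more at 20 µM, relative to plate controls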
Large screens that a line does not name were inactive.

N=c1c2c3c(sc2ncn1Cc1ccccc1)CCCC3	Lmaj promast 91.9
Cc1ccc(C2c3c(oc4ccccc4c3=O)C(=O)N2c2nnc(C(C)C)s2)o1 (stereo not given)	none
CCCc1nc(SCc2cccnc2)c2c(=O)n(C)c(=O)n(C)c2n1	Lmaj promast 83.9
COc1ccc(NC(=S)N(CCc2nc3cc(C)c(C)cc3[nH]2)Cc2cccnc2)cc1	Lmaj promast 90.4
O=C(COC(=O)/C(=C/c1cccs1)c1cccs1)NC(c1ccccc1)c1ccccc1	Lmaj promast 97
CCOC(=O)c1sc(NC(=O)CCCn2nc([N+](=O)[O-])cc2C)c(C(=O)OCC)c1C	none
Cc1ccc(NC(=O)CCC(=O)NNC(=O)c2cccc([N+](=O)[O-])c2)cc1C	none
C/C(N)=C(/C#N)C(=O)CSc1nc2ccccc2c(=O)n1CCCOC(C)C	Lmaj promast 90
NC(=O)N1CCC2(CC1)NC(=O)N(c1ccccc1)N2	PMI act hi M6P 2.5 (no result: PTEN del growth, HCT116 bCat-KO)
c1ccc2[nH]c(NCc3ccc4c(c3)OCO4)nc2c1	none (no result: PTEN del growth, HCT116 bCat-KO)
Cc1onc(-c2ccccc2)c1C(=O)N/N=C/c1cccc(O)c1	none
CN(C)c1nc2ccc(OCCN3CCCCC3)cc2s1	Lmaj promast 59.6
C=CCN(CC=C)C(=O)c1cc(Cl)ccc1[N+](=O)[O-]	Lmaj promast 51
CCN(CC)S(=O)(=O)c1ccc2c(c1)nc(CCC(=O)OCC(=O)Nc1cc(OC)cc(OC)c1)n2C	Lmaj promast 63.7
O=C(CCNC(=O)c1ccccc1Cl)Nc1nc(-c2ccc3ccccc3c2)cs1	Lmaj promast 80
COc1ccccc1CN(C)CC(=O)NC1CCCc2ccccc21 (stereo not given)	none (no result: PTEN del growth, HCT116 bCat-KO)
O=C(CCNS(=O)(=O)c1ccc(Br)s1)Nc1ccc(Cl)cc1	Lmaj promast 81
CC(=O)c1c(C)[nH]c(C2=NNC(=NCc3ccccc3)SC2)c1C	none (no result: PTEN del growth, HCT116 bCat-KO)
O=C(CNC(=S)NC(=O)c1ccc(Br)o1)c1ccccc1	none
CC(=O)N1CCc2cc(Br)cc(S(=O)(=O)NCCCN3CCC(C)CC3)c21	Lmaj promast 98.6
COc1cc(NS(=O)(=O)c2ccc(C)cc2)c2ncccc2c1	PTEN del growth 2.3, Lmaj promast 99, HCT116 bCat-KO 3.6
Cn1c(Cl)c(/C=N/OC(=O)C2CC2)c2ccccc21	none (no result: PTEN del growth, HCT116 bCat-KO)
O=C(Cn1c(=O)oc2cc(S(=O)(=O)N3CCc4ccccc43)ccc21)NC1CCCC1	Lmaj promast 98.5
C#CCOCCOCCOCCNc1nc(N2CCOCC2)nc(N2CCN(C(=O)[C@H](C)n3cc(CCCN=C(N)N)nn3)CC2)n1	none
CC(=O)N(Cc1ccc(F)cc1)C1=C(NCc2ccccc2)C(=O)c2ccccc2C1=O	PTEN del growth 1.2, Lmaj promast 100, HCT116 bCat-KO 1.4
CC(C)C(c1nnnn1Cc1ccc(F)cc1)N1CCN(C2CCCC2)CC1 (stereo not given)	none (no result: PTEN del growth, HCT116 bCat-KO)
NC(=O)C1CCN(C(=O)c2ccc(NC3=NC4CS(=O)(=O)CC4S3)cc2)CC1 (stereo not given)	none
Cc1cccc(NC(=O)c2sc3nc4c(c(-c5cccs5)c3c2N)CN(C)CC4)c1	Lmaj promast 55.6
C=CCn1c(SCC(=O)NC2CCS(=O)(=O)C2)nc2sc(CC)cc2c1=O (stereo not given)	none
Cc1c(Cl)c(=O)oc2cc(OCC(=O)NCc3cccs3)ccc12	Lmaj promast 62.3
CCOC(=O)C1CCCN(CCC(=O)Nc2ccc(F)c(F)c2)C1 (stereo not given)	none
O=C(Nc1cccc(-c2cn3ccccc3n2)c1)c1cc2ccccc2oc1=O	PTEN del growth 1.8, HCT116 bCat-KO 2.8
CCOC(=O)C(C)On1c(-c2ccccc2)nc2ccc([N+](=O)[O-])cc21 (stereo not given)	PMI act hi M6P 2
CCC(C)NCC(O)(c1ccc(Cl)cc1)c1ccc(Cl)cc1 (stereo not given)	none (no result: PTEN del growth, HCT116 bCat-KO)
c1ccc(Cc2noc(CN3CCN(C4CCc5ccccc5C4)CC3)n2)cc1 (stereo not given)	Lmaj promast 87 (no result: PTEN del growth, HCT116 bCat-KO)
COC(=O)c1cnn(-c2ccc(C)c(C)c2)c1-n1cccc1	Lmaj promast 64.9
COc1ccc(/C=C/C(=O)N2CCCc3ccccc32)cc1	Lmaj promast 60
CCOC(=O)c1cc(-c2ccc(C)cc2)n(CCC(=O)N2CCN(c3ccccn3)CC2)c1C	Lmaj promast 89.5
COCCNCCCCSc1ccc(Cl)cc1	Lmaj promast 91.6 (no result: PTEN del growth, HCT116 bCat-KO)
CCN1C(=O)/C(=C\c2ccncc2)SC1=Nc1ccc(C)c(C)c1	Lmaj promast 52
O=C(Nc1ccc2c(c1)OCCO2)c1cc2sccc2n1Cc1ccc(F)cc1	Lmaj promast 96.7
CCCCCn1c(=O)c(F)cn(Cc2ccc(OC)c([N+](=O)[O-])c2)c1=O	none
Cc1cc(C(F)(F)F)n(-c2nc(C(=O)NNS(=O)(=O)c3ccccc3[N+](=O)[O-])cs2)n1	none (no result: PTEN del growth, HCT116 bCat-KO)
Cc1ccc(N2CCN(C(=O)c3cc(C(=O)c4ccccc4C)c[nH]3)CC2)c(C)c1	none (no result: PTEN del growth, HCT116 bCat-KO)
CCC(C)C(NC(=O)/C(=C\c1ccccc1)NC(=O)c1ccc(OC)cc1)C(=O)O (stereo not given)	none (no result: PTEN del growth, HCT116 bCat-KO)
Cc1[nH]c2ccccc2c1C(=O)CN1C(=O)NC2(CC(C)CC(C)(C)C2)C1=O (stereo not given)	Lmaj promast 90
CN1CCN(CC(O)(c2ccc(Cl)cc2)c2ccc(Cl)cc2)CC1	Lmaj promast 53 (no result: PTEN del growth, HCT116 bCat-KO)
Oc1c(C(c2ccccc2Cl)N2CCCC2)ccc2cccnc12 (stereo not given)	Lmaj promast 100 (no result: PTEN del growth, HCT116 bCat-KO)
CCOC(=O)C1(Cc2cccc(OC)c2)CCN(Cc2ccccc2OC)CC1	none (no result: PTEN del growth, HCT116 bCat-KO)
CC(C)CCN1CCN(Cc2nc3c(s2)CCCC3)CC1CCO (stereo not given)	Lmaj promast 75 (no result: PTEN del growth, HCT116 bCat-KO)
CCOC(=O)C1(Cc2cccc(F)c2)CCN(CC2CC2)CC1	none (no result: PTEN del growth, HCT116 bCat-KO)
CC1CCCN(CCCNC(=O)c2cc3c(Cl)nc4ccccc4c3s2)C1 (stereo not given)	Lmaj promast 99.7 (no result: PTEN del growth, HCT116 bCat-KO)
COC(=O)c1cn(NC(=O)Cn2nc([N+](=O)[O-])c(Br)c2C)c(=O)c2ccccc12	none (no result: PTEN del growth, HCT116 bCat-KO)
O=C(NCc1ccccc1F)C1CCCN(C(=O)NC2CCCCC2)C1 (stereo not given)	none
CCOC(=O)c1sc2nc(C)nc(SCC(=O)N(C)C3CCS(=O)(=O)C3)c2c1C (stereo not given)	none (no result: PTEN del growth, HCT116 bCat-KO)
COc1cc(OC)cc(C(=O)N[C@H](C(=O)OCC(=O)Nc2ccc(C(C)C)cc2)C(C)C)c1	none
CCCN(CCC)C1=CC(=[N+]2CCCC2)CC(C)(C)C1	Lmaj promast 100
COc1ccc(/C=N/NS(=O)(=O)c2ccccc2)cc1OS(=O)(=O)c1ccccc1	none
Cc1cc(OCC(=O)Nc2nnc(C3CC3)s2)ccc1[N+](=O)[O-]	none (no result: PTEN del growth, HCT116 bCat-KO)
